Here are results for six compounds from ChEMBL document CHEMBL1121796, “Bioactivation of the antitumor drugs 9-hydroxyellipticine and derivatives by a peroxidase-hydrogen peroxide system” (1981).

pIC50: −log10 of the molar value.

Test [1] concerns L1210. The test is described as follows: Compound was tested for its cytotoxic activity against murine leukemia L1210 cells in mice after intraperitoneal treatment, expressed as LD0 (highest nonlethal dose). The format is functional, Mus musculus. The essentials:
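Highest nonlethal dose (LD0) found for each drug after a single intraperitoneal injection into DBA/2 or Swiss mice.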

The subject of test [2] is Mus musculus. Kind of test: Increase in life span over controls (10e5 cells) in mice after intraperitoneal treatment of the compound. The class given is functional. Also on record: concentration or dose not given beside the values. The essentials:
(§1)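 DBA/2 mice were inoculated with 10⁵ L1210 leukemia cells and given a single intraperitoneal injection of drug. Survival was compared with untreated controls as increase in life span, ILS = [(T − C)/C] × 100. An antitumor effect was counted significant at ILS ≥ 25%.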

The target of test [3] is Myeloperoxidase (Homo sapiens) (UniProt P05164). Kind of test: The effect on NADH oxidation in the presence of MPO-H2O2.
For test [4] the target is unchanged. The test is described as follows: he effect on oxygen consumed in the presence of MPO-H2O2.
For test [5], the system named is L1210. Kind of test: Compound was tested for its antitumor activity against murine leukemia L1210 cells in vitro, expressed as ID50. The class given is functional. As to conditions: Mus musculus, read-out: ID50 (the source's name). The essentials:
(§2)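 L1210 murine leukemia cells were grown in culture with drug for 48 h. ID50 is the drug concentration that cuts the rate of cell multiplication by 50% compared with untreated controls.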

In test [6] the target is Myeloperoxidase (Homo sapiens) (UniProt P05164). Kind of test: The effect on oxygen consumed in the presence of MPO-H2O2.
In test [7] the test system is L1210. Kind of test: The compound is tested for its antitumor activity against murine leukemia L1210 cells in vitro, expressed as ID50. As to conditions: Mus musculus, read-out: ID50 (the source's name). The class given is functional. The essentials: as §2
Test [8] relates to L1210. Kind of test: The compound is tested for its cytotoxic activity against murine leukemia L1210 cells in mice after intraperitoneal treatment, expressed as LD0 (highest nonlethal dose). The format is functional, Mus musculus.
Test [9] concerns Mus musculus. The test is described as follows: Increase in life span over control (10e5 cells) in mice after intraperitoneal treatment of the compound. The format is functional. An outline of the steps: as §1
Test [10] has as its target Myeloperoxidase (Homo sapiens) (UniProt P05164). Kind of test: The effect on NADH oxidation in the presence of MPO-H2O2 without compound at pH 7.4.
For test [11] the target is unchanged. The test is described as follows: The effect on NADH oxidation in the presence of MPO-H2O2 without the compound at pH 6.0.
Test [12] shares this target. Kind of test: The effect on oxygen uptake in the presence of MPO-H2O2 without the compound at pH 7.8.
For test [13] the target is unchanged. Kind of test: The effect on oxygen uptake in the presence of MPO-H2O2 without the compound at pH 6.8.
For test [14] the target is unchanged. Kind of test: The effect on oxygen uptake in the presence of MPO-H2O2 at pH 7.8.
The target is the same in test [15]. The test is described as follows: The effect on NADH oxidation in the presence of MPO-H2O2 without the compound.
Test [16] shares this target. Kind of test: The effect on oxygen uptake in the presence of MPO-H2O2 at pH 6.8.
Test [17] has the same target. Kind of test: The effect on NADH oxidation in the presence of MPO-H2O2 at pH 7.8.
For test [18] the target is unchanged. The test is described as follows: The effect on NADH oxidation in the presence of MPO-H2O2 without the compound at pH 8.3.
Test [19] shares this target. The test is described as follows: The effect on NADH oxidation in the presence of MPO-H2O2 at pH 8.3.
Test [20] has the same target. The test is described as follows: The effect on NADH oxidation in the presence of MPO-H2O2 at pH 6.0.
The target is the same in test [21]. The test is described as follows: The effect on oxygen uptake in the presence of MPO-H2O2 without the compound at pH 8.3.
For test [22] the target is unchanged. Kind of test: The effect on oxygen uptake in the presence of MPO-H2O2 at pH 8.3.
For test [23] the target is unchanged. The test is described as follows: The effect on NADH oxidation in the presence of MPO-H2O2. This is another data set of the same source.
Test [24] has the same target. The test is described as follows: The effect on oxygen uptake in the presence of MPO-H2O2 without the compound at pH 7.4.
Test [25] shares this target. Kind of test: The effect on oxygen uptake in the presence of MPO-H2O2 at pH 7.4.
The target is the same in test [26]. Kind of test: The effect on NADH oxidation in the presence of MPO-H2O2 at pH 6.8.
Test [27] shares this target. Kind of test: The effect on oxygen uptake in the presence of MPO-H2O2 without the compound at pH 6.0.
The target is the same in test [28]. The test is described as follows: The effect on NADH oxidation in the presence of MPO-H2O2 without compound at pH 7.8.
For test [29] the target is unchanged. The test is described as follows: The effect on NADH oxidation in the presence of MPO-H2O2 at pH 7.4.
The target is the same in test [30]. Kind of test: The effect on oxygen uptake in the presence of MPO-H2O2 at pH 6.0.

For orientation: ILS means how much longer treated animals lived than controls. `Cc1c2cc[n+](C)cc2c(C)c2c1[nH]c1ccccc12`: the LD0 in the test on L1210 [1] came out at 12.5 mg/kg. In the test on Mus musculus [2], this compound gave an ILS of 18%. Moreover, the NADH oxidized in test [3] was 0 nM/min. The Oxygen consumed in test [4] is 0 nM/min. Further, the pIC50 in the test with L1210 [5] is 5.77.

Turning to `COc1ccc2[nH]c3c(C)c4ccncc4c(C)c3c2c1`, the Oxygen consumed in [6] came out at 0 nM/min. The pIC50 in the test on L1210 [7] is 6.22. The compound further gave an LD0 in the test with L1210 [8] of 70 mg/kg. Moreover, in the test with Mus musculus [2], the ILS is recorded as 70%. In addition, the NADH oxidized in [3] is 0.22 nM/min.

For the compound `Cc1c2cc[n+](C)cc2c(C)c2c1[nH]c1ccc(O)cc12` [ELLIPTINIUM], the Oxygen consumed in [6] was found to be 0 nM/min. Also, in the test on L1210 [1], the LD0 was determined as 5 mg/kg. Moreover, the ILS in the test on Mus musculus [2] is on record as 62%. In addition, in test [3], the NADH oxidized was found to be 12.2 nM/min. Besides, the pIC50 with L1210 [5] was 7.30.

With `Cc1c2ccncc2c(C)c2c1[nH]c1ccccc12` [ELLIPTECINE], the Oxygen consumed in [6] was 0 nM/min. Moreover, the LD0 in the test on L1210 [1] is 50 mg/kg. The compound also displayed an ILS in the test on Mus musculus [2] of 68%. Further, the NADH oxidized in test [3] turned out to be 0 nM/min. Besides, the pIC50 with L1210 [5] was 6.00.

`Cc1c2c[n+](C)ccc2c(C)c2c1c1cc(O)ccc1n2C`: the Oxygen consumed in [6] came to 7.7 nM/min. Further, the ILS in the test on Mus musculus [9] came out at 78%. Besides, in the test with L1210 [1], the LD0 worked out at 15 mg/kg. Moreover, the NADH oxidized in test [3] is 16.15 nM/min. Besides, the pIC50 with L1210 [5] is 7.39.

As for `Cc1c2ccncc2c(C)c2c1[nH]c1ccc(O)cc12`, the NADH oxidation in test [10] came out at 0 nM/min; in test [15], 0.5 nM/min; in test [17], 7.2 nM/min; in [18], 0 nM/min; in test [19], 6.5 nM/min; in [20] it was 5.5 nM/min. Further, the NADH oxidation in [26] was found to be 7.8 nM/min; in test [28] it was 0 nM/min; in [29] it was 10.2 nM/min. Also, the results for the NADH oxidized in [11] and in test [3] were 1.2 nM/min and 10.5 nM/min, respectively. Also, the Oxygen uptake in test [12] was 0 nM/min; in test [13], 0.28 nM/min; in [14] it was 0 nM/min; in [16] it was 0 nM/min; in test [21], 0 nM/min; in test [22] it was 0 nM/min. For the same compound, the Oxygen uptake in test [24] came out at 0 nM/min; in test [25], 0 nM/min; in test [27], 0.52 nM/min; in [30], 0 nM/min. This compound yielded an LD0 in the test with L1210 [1] of 50 mg/kg. For the same compound, the Oxygen consumed in test [23] worked out at 0 nM/min. Further, the increase in life span (ILS) in the test on Mus musculus [2] was found to be 53%. In addition, in the test on L1210 [5], the pIC50 was 7.82.
